SR-BI DiI-HDL act: enhances SR-BI lipid uptake from DiI-HDL; CHO ldlA[mSR-BI] cells, DiI-HDL uptake fluorescence, 3 h; 100 = double the neutral-control signal; activation, % at 12.5 µM; 320,000 tested, 0.096% active; AID 504775;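 active = mean replicate activation of at least 60% and every replicate at or above 60%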
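Material – SR-BI-overexpressing, LDLR-lacking CHO cells · Medium – BSA-supplemented, HEPES-buffered Ham's F12, pH 7.4 · Doses – single concentration · Times – compound with DiI-HDL co-incubation, 3 h at 37 °C · Measured by – bottom-read fluorescence, 550/595 nm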
NSD2 HMT inh: blocks human histone methyltransferase NSD2. O96028. NSD2 peptide methylation, AlphaScreen, 120 min. inhibition, % at 12.5 µM. 310,000 tested, 0.54% active. AID 743445
Dyrk1A ADPGlo: Dyrk1A (rat) kinase inhibition. AID 504441. ADP-Glo luminescence, NFATc1 peptide. 310,000 tested, 0.43% active. Q63470. inhibition, % at 12.5 µM
SR-BI HDL uptake: mouse SR-BI HDL lipid transfer inhibition; Q61009; ldlA[mSR-BI] CHO cells, DiI-HDL uptake fluorescence, 3 h; inhibition, % at 12.5 µM; 320,000 tested, 0.96% active; AID 488896;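 active = mean replicate inhibition of at least 70% and a set share of replicates each scoring 70 or more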
Target sequence (Q61009 whole entry, looked up): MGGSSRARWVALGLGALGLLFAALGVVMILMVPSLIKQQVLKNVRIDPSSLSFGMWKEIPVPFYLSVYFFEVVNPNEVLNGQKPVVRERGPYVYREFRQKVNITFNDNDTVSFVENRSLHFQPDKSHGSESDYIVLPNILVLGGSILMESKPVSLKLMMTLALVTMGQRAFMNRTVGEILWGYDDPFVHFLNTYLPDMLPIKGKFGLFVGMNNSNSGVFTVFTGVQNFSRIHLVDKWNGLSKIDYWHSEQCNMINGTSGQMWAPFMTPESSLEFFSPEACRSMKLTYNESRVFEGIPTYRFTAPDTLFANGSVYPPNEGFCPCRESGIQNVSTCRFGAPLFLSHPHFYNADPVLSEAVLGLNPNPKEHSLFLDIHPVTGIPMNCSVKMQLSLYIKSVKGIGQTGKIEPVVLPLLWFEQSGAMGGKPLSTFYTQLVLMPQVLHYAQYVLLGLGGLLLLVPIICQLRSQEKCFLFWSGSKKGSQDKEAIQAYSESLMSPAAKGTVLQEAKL
CDK5 inh: blocks human CDK5/p35 kinase activity | 330,000 tested, 0.01% active | inhibition, % at 10 µM | Recombinant CDK5/p35, ADP-Glo luminescence, 60 min;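 active = highest replicate inhibition of at least 50% and at least 75% of replicates reaching 50%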
dFosB act-1: activators of mouse delta FosB homodimer; P13346; purified delta FosB, TAMRA-CDK5 oligo fluorescence polarization; percent of positive-control signal above neutral wells; activation, % at 25 µM; 340,000 tested, 0.99% active; AID 493131;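 active = mean activation above about 17%, with every replicate also reaching it, limit read from the data, passing the limit was not always enough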
dFosB act-2: delta FosB (mouse) homodimer activation; AID 588690; shares compounds with dFosB act-1; purified delta FosB, TAMRA-CDK5 oligo fluorescence polarization; normalised: neutral wells 0, positive control 100; 2,400 tested, under 10 active; activation, % at 24.9 µM;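 active = highest replicate activation at or above 34% and every replicate reaching that threshold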;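 also: higher polarization means more probe DNA bound by delta FosB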
A number is an active result; i = inactive; ? = inconclusive; nt = no result given; ! = not active in a repeat. In the library only some 2.5% were active in any assay of this set; here they are far more common. Rule as the data show it, unless noted: active = inhibition above about 50%; inactive = the rest.

SMILES | SR-BI DiI-HDL act | NSD2 HMT inh | Dyrk1A ADPGlo | SR-BI HDL uptake | CDK5 inh | dFosB act-1 | dFosB act-2
COc1ccc(NC(=O)NNC(=O)COc2ccc3cc(Br)ccc3c2)cc1OC | i | i | i | i | i | 144 | i
CCc1nn(C(C)C(=O)NCCN2CCCCCC2)c(=O)c2cc3occc3n12 (stereo unspecified) | i | i | i | i | i | i | nt
CCOC(=O)c1c(C)[nH]c(C(=O)OCC(=O)Nc2cc(C)ccc2OC)c1C | i | i | i | i | i | 23 | i
COc1ccc(CCNc2ccc(C(CC(N)=O)NC(=O)c3ccccc3)cc2[N+](=O)[O-])cc1 (stereo unspecified) | i | nt | i | i | i | 31.9 | i
Cc1nc(-c2ccc(NC(=O)c3ccc(Br)o3)cc2)cs1 | i | i | i | i | i | 25.6 | i
COC(=O)c1cc(OC)c(OC)cc1NC(=O)c1csc(C)c1 | i | i | i | i | i | i | nt
O=C(N/N=C/c1ccc(O)c(O)c1)c1cccc(S(=O)(=O)N2CCCCC2)c1 | i | i | i | i | i | i | nt
O=C(Nc1ccc(OCC(=O)N2CCOCC2)cc1)c1ccccc1F | i | i | i | i | i | i | nt
CCN(CC)C(=O)CNc1nnnn1-c1ccccc1 | nt | i | nt | nt | nt | nt | nt
CC(C)(C)NC(=O)NC(=O)CSc1nncs1 | i | i | i | i | i | i | nt
C[C@]12c3[nH]c4ccc(Cl)cc4c3CCN1C(=O)[C@@H](CC(=O)NCCC1=CCCCC1)C[C@@H]2C(=O)N1CCCCC1 | i | nt | nt | i | i | i | nt
ON=C1c2cc(OCCN3CCCCC3)ccc2-c2ccc(OCCN3CCCCC3)cc21 | i | nt | i | i | i | ? | nt
CCCCc1c(-c2ccccc2OC)ncn1Cc1ccc(F)c(F)c1 | nt | i | nt | nt | nt | nt | nt
COC(=O)[C@]1(C)N[C@H](CN(C)C(=O)Nc2ccc(Cl)cc2)[C@@H]2C(=O)N(C)C(=O)[C@@H]21 | i | nt | nt | i | i | i | nt
Oc1ccc(Br)cc1-c1cc(-c2ccccc2)n[nH]1 | i | i | i | i | i | i | nt
CNc1c(NS(=O)(=O)c2ccc3c(c2)CCCC3)c(=O)oc2ccccc12 | i | i | i | i | i | 37 | i
CC(OC(=O)c1ccc(NS(=O)(=O)c2ccc3[nH]c(=O)[nH]c3c2)cc1)C(=O)Nc1ccc(Cl)cc1 (stereo unspecified) | i | i | i | i | i | 22 | i
COc1ccc(C(=O)Nc2ccccc2-c2nnn(CC(N)=O)n2)cc1 | nt | i | i | nt | i | 44 | i
O=C(N/N=C/c1cccc([N+](=O)[O-])c1)c1ccc(Br)cc1 | i | i | i | i | i | i | nt
Cc1ccc(-c2c(C(=O)N/N=C/c3cccc(Cl)c3)nnn2-c2nonc2N)cc1 | i | i | i | i | i | 47 | i
CCOC(=O)c1nn(-c2ccc3c(c2)OCCO3)cc1O | i | i | nt | i | i | i | nt
NC(=O)CC(NC(=O)c1ccc(Br)cc1)c1ccc(NC2CCCCC2)c([N+](=O)[O-])c1 (stereo unspecified) | i | nt | i | i | i | 42.3 | i
Cc1c(Cl)cccc1NC(=O)NCc1ccc(F)cc1 | i | i | nt | i | i | 28 | i
CCC1(C2=CCCCC2)C(=O)NC(=O)N=C1N (stereo unspecified) | i | i | nt | i | i | i | nt
CC1CCCC(NC(=O)CN2CCN(S(=O)(=O)c3ccc(Br)s3)CC2)C1C (stereo unspecified) | i | i | i | i | i | i | nt
SMILES | SR-BI DiI-HDL act | NSD2 HMT inh | Dyrk1A ADPGlo | SR-BI HDL uptake | CDK5 inh | dFosB act-1 | dFosB act-2
O=C(COC(=O)c1ccccc1OCc1ccccc1Cl)NCC1CCCO1 (stereo unspecified) | nt | i | nt | i | i | i | nt
Cc1cc(C)nc(NS(=O)(=O)c2ccc(Br)cc2)n1 | i | i | i | i | i | i | nt
CCCCn1c(SCC(=O)NCc2ccco2)nc2ccccc2c1=O | i | i | i | i | i | 18.0 | i
Cc1ccccc1CNc1ccc(C(CC(N)=O)NC(=O)c2ccccc2)cc1[N+](=O)[O-] (stereo unspecified) | i | nt | i | i | i | 27.5 | i
CCC(=O)NC1=C(Nc2ccc(N)cc2)C(=O)c2ccccc2C1=O | i | i | i | i | i | i | nt
CSc1nc2sc(-c3ccccc3)cc2c(=O)n1N | i | i | i | i | i | 65 | i
COc1ccc(-c2csc(C(C)(O)c3ccc(F)c(F)c3)n2)cc1OC (stereo unspecified) | nt | i | nt | nt | nt | nt | nt
CCN(CC)CCn1c2ccccc2c2cnc(N)c(C#N)c21 | i | nt | i | i | i | 62 | i
CC(=O)Nc1ccc(S(=O)(=O)NCCS(=O)(=O)N2CCN(c3ccccc3F)CC2)cc1 | i | i | i | i | i | 22 | i
O=C(NC1CC1)C1CCN(C2CCN(C(=O)Cc3ccc(F)cc3)CC2)CC1 | i | i | i | i | i | i | nt
Cc1cc(C)c2c(N)c3ccccc3nc2n1 | i | nt | i | i | i | 30.8 | i
O=C(C[C@@H]1C/C=C\CCC(=O)OC[C@@H]2CCCN2C1=O)N[C@@H](CO)Cc1ccccc1 | i | nt | i | i | i | i | nt
O=C(N/N=C/c1cccnc1)c1cccc(S(=O)(=O)Nc2cccc(Cl)c2)c1 | i | i | nt | i | i | 31 | i
O=C(N/N=C/c1ccncc1)c1cccc(S(=O)(=O)Nc2ccc(Cl)cc2)c1 | nt | nt | i | nt | i | 45 | i
COc1ccc(Cl)cc1NC(=O)NCc1ccc2c(c1)OCO2 | i | i | i | i | i | 62 | i
COc1ccc(NC(=O)Cn2cc(C#N)c3ccccc32)cc1 | i | i | nt | i | i | 42 | i
COC(=O)c1cc(OC)c(OC)cc1NC(=O)c1cc(OC)cc(OC)c1 | i | i | i | i | i | 23 | i
Cc1ccc(C(C)C)c(OCCCN(C)Cc2ccccc2)c1 | i | i | i | i | i | i | nt
CC(Nc1nc(N2CCNCC2)nc2ccccc12)c1ccccc1 (stereo unspecified) | i | i | i | i | i | 47.9 | i
CC/C(=C(\c1ccccc1)c1ccc(OCCN(C)C)cc1)c1ccccc1 | i | nt | i | i | i | 24! | i
O=C(NC1CC1)C1CCN(C2CCN(C(=O)c3c(F)cccc3Cl)CC2)CC1 | i | i | i | i | i | 26.9 | i
Cc1ccc2c(C)c(C(=O)Nc3ccc(S(N)(=O)=O)cc3)oc2c1C | i | i | i | i | i | 48 | i
O=C(Nc1ccc(Br)cc1)C1OCCc2ccccc21 (stereo unspecified) | nt | i | i | nt | i | i | nt
Cc1ccc(NC(=O)c2c(C)noc2C)cc1S(=O)(=O)N1CCOCC1 | i | i | i | i | i | i | nt

Screens from PubChem.
